Reference: ChEMBL document CHEMBL4406822, “Neuroactive Steroid N-Methyl-d-aspartate Receptor Positive Allosteric Modulators: Synthesis, SAR, and Pharmacological Activity” (J Med Chem, 2019)
The source made the active and inactive calls. The rule behind the calls is not given here.

What was measured:
[1] = Stability in human liver microsomes; assay type: ADME, Microsome; details: read-out: Stability
[2] = target: T1, Glutamate NMDA receptor; GRIN1/GRIN2A (Homo sapiens, UniProt Q05586+Q12879); test: Positive allosteric modulation of recombinant human GluN1/GluN2A receptor stably expressed in HEK293 cells assessed as increase in glycine/L-glutamate-induced channel current at -70 mV holding potential by IonWork […] method relative to control; assay type: cell-based
Method in brief: (§1)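 Stable HEK293 lines expressing GluN1/GluN2A or GluN1/GluN2B, measured by automated whole-cell patch clamp (Ionworks Barracuda). Cells were held at -70 mV and stepped to -45 mV during agonist application (EC20 L-glutamate plus 50 µM glycine). The test article was first pre-applied alone for 5 min, then co-applied with agonist to record potentiation. Concentration-response percent potentiation gave EC50 and Emax.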

[3] = Stability in rat liver microsomes; assay type: ADME, Microsome; details: read-out: Stability
[4] = target: T2, Glutamate NMDA receptor; GRIN1/GRIN2B (Homo sapiens, UniProt Q05586+Q13224); test: Positive allosteric modulation of recombinant human GluN1/GluN2B receptor stably expressed in HEK293 cells assessed as increase in glycine/L-glutamate-induced channel current at -70 mV holding potential by IonWork […] method; assay type: cell-based; method in brief: as §1
[5] = target: T1, Glutamate NMDA receptor; GRIN1/GRIN2A; test: Positive allosteric modulation of recombinant human GluN1/GluN2A receptor stably expressed in HEK293 cells assessed as increase in glycine/L-glutamate-induced channel current at -70 mV holding potential by IonWork […] method; assay type: cell-based; method in brief: as §1
[6] = target: T2, Glutamate NMDA receptor; GRIN1/GRIN2B; test: Positive allosteric modulation of recombinant human GluN1/GluN2B receptor stably expressed in HEK293 cells assessed as increase in glycine/L-glutamate-induced channel current at -70 mV holding potential by IonWork whole cell patch clamp method relative to control
[7] = Clearance in iv dosed rat; assay type: ADME, organism-based; details: in vivo
[8] = Ratio of drug level in Sprague-Dawley rat brain to plasma at 10 mg/kg, ip measured after 1 hr; assay type: ADME, organism-based; details: brain and plasma, read-out: BPR
[9] = Half life in rat; assay type: ADME; details: in vivo
[10] = Volume of distribution at steady state in rat; assay type: ADME; details: in vivo, read-out: Vdss
[11] = Oral bioavailability in rat; assay type: ADME, organism-based; details: in vivo
Hippocampus [12] = test: Induction of synaptic plasticity in postnatal 120 to 150 day rat brain hippocampal slice assessed as stimulation of theta burst stimulaiton-induced field potential potentiation at 1 uM treated 20 mins prior to theta burst stimulation and measured after 60 mins by electrophysiological method; assay type: functional, tissue-based
Hippocampus [13] = test: Induction of synaptic plasticity in postnatal 60 to 90 day rat brain hippocampal slice assessed as change in theta burst stimulaiton-induced field potential potentiation at 1 uM treated 20 mins prior to theta burst stimulation by electrophysiological method; assay type: functional, tissue-based
[14] = Ratio of drug level in Sprague-Dawley rat brain to plasma at 2.5 mg/kg, iv measured after 1 hr; assay type: ADME, organism-based; details: brain and plasma, read-out: BPR
[15] = target: T2, Glutamate NMDA receptor; GRIN1/GRIN2B; test: Potency index, ratio of 24(S)-hydroxycholesterol EC50 to test compound EC50 for positive allosteric modulation of recombinant human GluN1/GluN2B receptor stably expressed in HEK293 cells; assay type: cell-based
[16] = target: T1, Glutamate NMDA receptor; GRIN1/GRIN2A; test: Potency index, ratio of 24(S)-hydroxycholesterol EC50 to test compound EC50 for positive allosteric modulation of recombinant human GluN1/GluN2A receptor stably expressed in HEK293 cells; assay type: cell-based

SMILES	microsomal CLint [1]	Emax [2]	microsomal CLint [3]	EC50 [4]	EC50 [5]	Emax [6]	clearance [7]	Kp at 1 h [8]	half-life [9]	Vd [10]	bioavailability [11]	Activity (Hippocampus [12])	Activity (Hippocampus [13])	Kp at 1 h [14]	Ratio EC50 [15]	Ratio EC50 [16]
CC[C@@H](O)CC[C@@H](C)[C@H]1CC[C@H]2[C@@H]3CC=C4C[C@@](C)(O)CC[C@]4(C)[C@H]3CC[C@]12C	< 10 µL/min/mg	220%	25 µL/min/mg	0.03 µM	0.42 µM	130%	–	–	–	–	–	–	–	–	–	–
C[C@H](CC[C@H](O)C1CCC1)[C@H]1CC[C@H]2[C@@H]3CC=C4C[C@@](C)(O)CC[C@]4(C)[C@H]3CC[C@]12C	< 10 µL/min/mg	300%	31 µL/min/mg	0.12 µM	0.12 µM	530%	–	–	–	–	–	–	–	–	–	–
C[C@H](CC[C@@H](O)C1CC1)[C@H]1CC[C@H]2[C@@H]3CC=C4C[C@@](C)(O)CC[C@]4(C)[C@H]3CC[C@]12C	10 µL/min/mg	220%	20 µL/min/mg	0.19 µM	0.077 µM	280%	68.3 mL/min/kg	3.2	1.8 h	4.4 L/kg	–	–	–	–	–	–
C[C@H](CCCC(C)(C)O)[C@H]1CC[C@H]2[C@@H]3CC=C4C[C@@H](O)CC[C@]4(C)[C@H]3CC[C@]12C	23 µL/min/mg	–	31 µL/min/mg	> 10 µM	> 10 µM	67%	41.7 mL/min/kg	–	0.38 h	1.2 L/kg	6%	–	–	–	–	–
C[C@H](CC[C@@H](C)O)[C@H]1CC[C@H]2[C@@H]3CC=C4C[C@@](C)(O)CC[C@]4(C)[C@H]3CC[C@]12C	11 µL/min/mg	–	67 µL/min/mg	> 10 µM	> 10 µM	–	–	–	–	–	–	–	–	–	–	–
C[C@H](CCC(C)(C)O)[C@H]1CC[C@H]2[C@@H]3CC=C4C[C@](C)(O)CC[C@]4(C)[C@H]3CC[C@]12C	–	–	–	3.9 µM	> 10 µM	160%	–	–	–	–	–	–	–	–	–	–
C[C@@H]([C@H]1CC[C@H]2[C@@H]3CC=C4C[C@@H](O)CC[C@]4(C)[C@H]3CC[C@]12C)C(C)(C)O	6 µL/min/mg	–	48 µL/min/mg	> 10 µM	> 10 µM	–	–	–	–	–	–	–	–	–	–	–
C[C@H](O)CC[C@@H](C)[C@H]1CC[C@H]2[C@@H]3CC=C4C[C@@](C)(O)CC[C@]4(C)[C@H]3CC[C@]12C	< 10 µL/min/mg	–	56 µL/min/mg	3 µM	> 10 µM	50%	–	–	–	–	–	–	–	–	–	–
CC(C)(O)CCC[C@H]1CC[C@H]2[C@@H]3CC=C4C[C@@](C)(O)CC[C@]4(C)[C@H]3CC[C@]12C	–	120%	–	0.16 µM	0.55 µM	120%	–	–	–	–	–	–	–	–	–	–
C[C@H](CC[C@@H](O)C1CCC1)[C@H]1CC[C@H]2[C@@H]3CC=C4C[C@@](C)(O)CC[C@]4(C)[C@H]3CC[C@]12C	< 10 µL/min/mg	250%	25 µL/min/mg	0.27 µM	0.27 µM	410%	88.3 mL/min/kg	–	0.84 h	2.9 L/kg	18%	–	–	–	–	–
C[C@H](CCCO)[C@H]1CC[C@H]2[C@@H]3CC=C4C[C@@H](O)CC[C@]4(C)[C@H]3CC[C@]12C	13 µL/min/mg	290%	25 µL/min/mg	> 10 µM	3 µM	–	–	–	–	–	–	–	–	–	–	–
C[C@H](CCC1(O)CC1)[C@H]1CC[C@H]2[C@@H]3CC=C4C[C@@H](O)CC[C@]4(C)[C@H]3CC[C@]12C	10 µL/min/mg	280%	35 µL/min/mg	0.31 µM	0.9 µM	280%	–	–	–	–	–	–	–	–	–	–
CC(O)CC[C@@H](C)[C@H]1CC[C@H]2[C@@H]3CC=C4C[C@@H](O)CC[C@]4(C)[C@H]3CC[C@]12C (some centres undefined)	7 µL/min/mg	150%	17 µL/min/mg	0.14 µM	0.32 µM	180%	–	–	–	–	–	–	–	–	–	–
COC(C)(C)CC[C@@H](C)[C@H]1CC[C@H]2[C@@H]3CC=C4C[C@@](C)(O)CC[C@]4(C)[C@H]3CC[C@]12C	–	–	–	> 10 µM	> 10 µM	–	–	–	–	–	–	–	–	–	–	–
C[C@H](CC[C@H](O)C(F)(F)F)[C@H]1CC[C@H]2[C@@H]3CC=C4C[C@@](C)(O)CC[C@]4(C)[C@H]3CC[C@]12C	4 µL/min/mg	260%	12 µL/min/mg	0.11 µM	0.22 µM	170%	–	–	–	–	–	–	–	–	–	–
CC(C)[C@H](O)CC[C@@H](C)[C@H]1CC[C@H]2[C@@H]3CC=C4C[C@@H](O)CC[C@]4(C)[C@H]3CC[C@]12C	28 µL/min/mg	220%	93 µL/min/mg	0.055 µM	0.037 µM	140%	–	–	–	–	–	–	–	–	–	–
C[C@H](CCC(C)(C)O)[C@H]1CC[C@H]2[C@@H]3CC=C4C[C@@H](O)CC[C@]4(C)[C@H]3CC[C@]12C	10 µL/min/mg	110%	30 µL/min/mg	0.41 µM	0.18 µM	140%	–	–	–	–	–	Active	inactive	–	–	–
CC[C@H](O)CC[C@@H](C)[C@H]1CC[C@H]2[C@@H]3CC=C4C[C@@](C)(O)CC[C@]4(C)[C@H]3CC[C@]12C	15 µL/min/mg	250%	10 µL/min/mg	0.084 µM	0.1 µM	160%	–	–	–	–	–	–	–	–	–	–
C[C@H](CCC1(O)CC1)[C@H]1CC[C@H]2[C@@H]3CC=C4C[C@@](C)(O)CC[C@]4(C)[C@H]3CC[C@]12C	6 µL/min/mg	300%	23 µL/min/mg	0.41 µM	0.08 µM	180%	–	–	–	–	–	–	–	–	–	–
C[C@@H](CCC(C)(C)O)[C@H]1CC[C@H]2[C@@H]3CC=C4C[C@@](C)(O)CC[C@]4(C)[C@H]3CC[C@]12C	–	–	–	> 10 µM	> 10 µM	–	–	–	–	–	–	–	–	–	–	–
C[C@H](CC(C)(C)O)[C@H]1CC[C@H]2[C@@H]3CC=C4C[C@@H](O)CC[C@]4(C)[C@H]3CC[C@]12C	18 µL/min/mg	–	63 µL/min/mg	> 10 µM	> 10 µM	–	–	–	–	–	–	–	–	–	–	–
C[C@H](CC[C@@H](O)C(F)(F)F)[C@H]1CC[C@H]2[C@@H]3CC=C4C[C@@](C)(O)CC[C@]4(C)[C@H]3CC[C@]12C	3 µL/min/mg	150%	9 µL/min/mg	0.31 µM	0.03 µM	230%	31.7 mL/min/kg	–	1.9 h	2.8 L/kg	70%	–	–	1	–	–
CC(C)[C@@H](O)CC[C@@H](C)[C@H]1CC[C@H]2[C@@H]3CC=C4C[C@@](C)(O)CC[C@]4(C)[C@H]3CC[C@]12C	< 10 µL/min/mg	200%	28 µL/min/mg	0.013 µM	0.033 µM	230%	51.7 mL/min/kg	1.3	1.6 h	3.7 L/kg	15%	–	–	–	> 10	4
CC(C)[C@H](O)CC[C@@H](C)[C@H]1CC[C@H]2[C@@H]3CC=C4C[C@@](C)(O)CC[C@]4(C)[C@H]3CC[C@]12C	< 10 µL/min/mg	200%	11 µL/min/mg	0.19 µM	0.12 µM	230%	38.3 mL/min/kg	0.8	2.2 h	3.1 L/kg	25%	–	–	–	–	–
C[C@H](CC[C@H](O)C1CC1)[C@H]1CC[C@H]2[C@@H]3CC=C4C[C@@](C)(O)CC[C@]4(C)[C@H]3CC[C@]12C	< 10 µL/min/mg	230%	28 µL/min/mg	0.17 µM	0.32 µM	150%	–	–	–	–	–	–	–	–	–	–
